Source: PubChem
SENP1 FRET inh = blocks the human SENP1 SUMO protease catalytic domain; Q9P0U3; recombinant SENP1 catalytic domain, CyPet-SUMO1-YPet FRET cleavage; inhibition, % at 10 µM; hit rate 0.21% among 360,000;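 active = inhibition at least 30% at 10 µM, raw YFP signal under a set limit, fluorescence ratio 0.5 to 1.5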;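 note: 0% = enzyme with DMSO and 100% = no enzyme wells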
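Compound: 10 µM single point, 0.5% DMSO; Test system: hSENP1 catalytic domain, recombinant; Timing: 50 min reaction at room temperature; Technique: FRET, CFP and YFP emission; Control set: no-enzyme wells low, DMSO-plus-enzyme wells high control.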
Myeloid diff MLP = compounds promoting myeloid differentiation. ER-HoxA9 myeloid progenitors, lysozyme-GFP differentiation, flow cytometry. hit rate 1% among 360,000. AID 624256. calls only at 10 µM;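 active = normalized GFP-positive differentiation at or above the plate's own cutoff, the solvent-only control mean plus 3 SD; inconclusive = no clear call, values can overlap the other calls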;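 note: cells exposed to compound for four days before flow analysis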
Pemphigus Ab inh = human desmoglein-3 autoantibody binding inhibition | P32926 | DSG3-coupled beads, scFv-anti-DSG3-GFP binding, flow cytometry; hits give low values | binding (percent of control), % at 10 µM | hit rate 0.48% among 310,000;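 active = binding more than 3 SD below its plate's average and above zero; inconclusive = below that plate limit but binding exactly zero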;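 note: hits lower antibody fragment binding to DSG3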
Target sequence (P32926 whole entry, looked up, the tested form may be a part): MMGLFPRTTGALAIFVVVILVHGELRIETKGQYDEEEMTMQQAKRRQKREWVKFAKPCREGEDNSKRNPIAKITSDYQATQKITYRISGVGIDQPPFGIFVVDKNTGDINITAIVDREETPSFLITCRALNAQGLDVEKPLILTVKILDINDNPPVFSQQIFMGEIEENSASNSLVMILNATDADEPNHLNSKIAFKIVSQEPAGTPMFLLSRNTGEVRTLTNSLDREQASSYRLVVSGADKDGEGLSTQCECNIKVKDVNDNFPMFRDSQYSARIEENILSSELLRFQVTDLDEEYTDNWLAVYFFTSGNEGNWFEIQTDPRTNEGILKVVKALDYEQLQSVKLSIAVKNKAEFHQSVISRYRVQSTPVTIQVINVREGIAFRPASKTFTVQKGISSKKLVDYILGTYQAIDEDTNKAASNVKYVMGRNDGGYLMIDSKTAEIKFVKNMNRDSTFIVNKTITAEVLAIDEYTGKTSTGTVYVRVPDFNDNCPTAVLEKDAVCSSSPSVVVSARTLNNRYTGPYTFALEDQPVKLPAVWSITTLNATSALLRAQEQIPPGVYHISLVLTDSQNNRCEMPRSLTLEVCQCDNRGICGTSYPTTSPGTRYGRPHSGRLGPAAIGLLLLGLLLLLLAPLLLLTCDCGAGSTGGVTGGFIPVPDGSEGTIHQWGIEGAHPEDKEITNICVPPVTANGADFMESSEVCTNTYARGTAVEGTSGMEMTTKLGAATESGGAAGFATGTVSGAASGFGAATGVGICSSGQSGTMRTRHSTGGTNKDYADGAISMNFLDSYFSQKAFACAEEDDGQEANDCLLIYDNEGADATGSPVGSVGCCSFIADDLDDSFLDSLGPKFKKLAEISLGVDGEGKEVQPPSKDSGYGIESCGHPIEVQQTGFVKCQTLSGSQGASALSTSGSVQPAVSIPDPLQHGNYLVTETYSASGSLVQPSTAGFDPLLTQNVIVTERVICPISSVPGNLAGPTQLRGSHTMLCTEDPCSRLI
HNF4A DNA FP = change in binding of human HNF4 alpha to DNA; P41235; AID 1224865; hit rate 0.3% among 360,000; HNF4a-FITC DNA binding, fluorescence polarization, 1 h; activity change, % at 10 µM; in the data active = activity change above about 30%, passing the limit was not always enough
Cardio protect = modulators protecting cardiomyocytes from myocardial damage; H9c2 cardiomyocytes, H2O2 injury protection, ATPLite, 2 h; protection from H2O2 cell death, % at 20 µM; hit rate 0.63% among 360,000;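 active = compounds giving at least 50% protection of heart cells from peroxide-induced death in the single-dose screen, raw or plate-pattern-corrected value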;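 note: 0% = DMSO wells with peroxide and 100% = DMSO wells without peroxide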
Granule exo inh = blocks lytic granule exocytosis. TALL-104 LAMP-1 surface exposure, flow cytometry; cells stimulated with thapsigargin and PMA. inhibition, % at 10 µM. hit rate 0.66% among 360,000. AID 651702;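 active = inhibition above about 55%, limit read from the data; inconclusive = no clear call, values can overlap the other calls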
* marks the source's active call; other numbers are inactive results; i = inactive; ? = inconclusive; . = no result shown; + = active, no number. Shown are actives, neighbours in structure and some others; about 3% of the full set was active somewhere.

SMILES	SENP1 FRET inh	Myeloid diff MLP	Pemphigus Ab inh	HNF4A DNA FP	Cardio protect	Granule exo inh
O=C1CSc2ccc(C(=O)Nc3cccc(S(=O)(=O)Nc4ccc(Br)cc4)c3)cc2N1	3.2	i	94.6	-3.1	-29.9	63.1*
O=C1C2C3C=CC(O3)C2C(=O)N1CC(O)c1ccccc1 (centres undefined)	-0.8	i	107.1	-0.2	9.0	63.1*
COc1ccc(CCNC(=O)COc2ccc(-c3ccc(C)cc3)cc2)cc1OC	1.7	i	83.1*	-2.9	-10.2	-5.8
O=C(C(=O)N(Cc1ccccc1)Cc1ccccc1)c1c(-c2ccccc2)[nH]c2ccccc12	0.1	i	101.3	0.1	86.5*	4.5
COc1ccc(N(CC(=O)Nc2ccccc2OC)S(=O)(=O)c2ccc(OC)c(OC)c2)cc1	1.9	i	100.9	-0.6	15.1	13.2
Cc1ccc(S(=O)(=O)N(C)C)cc1NC(=O)C1CCCCC1	1.0	i	63.0*	1.0	0.3	5.9
Cc1nc2c(OCc3ccc(C#N)cc3)cccn2c1N(C)Cc1cccs1	-56.3	i	.	0.2	12.0	-24.1
CCN1C(=O)C(=CC=CN(C)c2ccccc2)SC1=S	-31.4	+	150.9	176.5	-5.2	-0.6
COc1ccc(N2CCN(S(=O)(=O)c3ccc(-c4cc(C)no4)s3)CC2)cc1	2.2	i	.	-10.3	-2.5	-0.6
C[C@]12CCC[C@H](O1)c1c(cc3c(c1O)C(=O)c1c(O)cc(O)cc1C3=O)O2	31.1*	i	97.2	68.6	-17.7	21.9
O=C1N(Cc2cccc(Cl)c2)C[C@@H]2C[C@@H](c3cccc4ncccc34)N3CCC[C@@]123	-2.0	i	103.1	0.5	-4.1	3.5
O=C(OCC(=O)N1CCN(C(=O)c2ccco2)CC1)c1ccc(S(=O)(=O)N2CCCCC2)cc1	-1.4	.	106.1	50.0*	3.0	3.9
CN(C)CCNC(=O)c1sc2nc(-c3ccccc3)cc(C(F)(F)F)c2c1N	19.1	+	103.0	9.5	3.8	19.6
O=C(NC1CCCC1)c1ccc(Cn2c(=O)[nH]c3ccsc3c2=O)cc1	-1.6	i	100.6	-0.2	-4.8	1.1
Cc1cc[n+](-c2[nH]c(=O)sc2/C=N/N=C(\[O-])c2ccccc2)cc1C	39.7*	i	95.6	-104.2	2.4	-4.4
COc1cc(-c2cc(C(=O)Nc3ccc(O)cc3)c3ccccc3n2)cc(OC)c1OC	1.4	i	96.5	3.3	17.7	1.7
O=C(NCCO)Nc1ccc(Cl)cc1	1.9	i	100.6	-1.2	5.0	2.4
COc1ccc(C(C)=O)cc1COC(=O)Cc1n[nH]c(=O)c2ccccc12	0.2	i	103.9	0.6	72.2*	15.2
CCN1C(=O)/C(=C/c2ccc(C)s2)NC1=S	-110.3	i	104.6	2.0	-8.2	7.2
COc1ccc2cc(C#N)c(N3CCOCC3)nc2c1	-33.9	+	107.4	5.8	12.9	2.3
O=C1c2ccc(-c3ccc(F)cc3OCc3ccccc3)cc2S(=O)(=O)c2cccc(C(=O)N3CCN(c4ncc(Cl)cc4Cl)CC3)c21	7.8	i	84.6	-9.0	3.5	-6.4
O=C(NC(=S)Nc1ccc(N2CCOCC2)cc1)c1ccc(Cl)cc1	3.1	i	72.7*	-0.7	-14.0	-1.7
CCN1CCN(C(CNS(=O)(=O)c2ccc(Br)cc2)c2cccnc2)CC1 (centres undefined)	-0.4	i	.	5.1	3.1	-0.1
C=CCc1c(O)c(CC)cc2c(C)cc(=O)oc12	-36.7	i	92.3	-1.6	-2.6	-0.8
CC(=O)NC(c1cc(Cl)c2ccccc2c1O)C(C)C (centres undefined)	4.9	+	104.6	0.3	-16.5	2.1
SMILES	SENP1 FRET inh	Myeloid diff MLP	Pemphigus Ab inh	HNF4A DNA FP	Cardio protect	Granule exo inh
COc1cccc(-c2cc(NC=O)c3ncc(-c4ccc(C(C)=O)cc4)n3c2)c1	-10.5	?	.	5.9	33.6	?
Cc1csc(NC(=O)Cc2ccccc2Cl)n1	-9.9	i	98.9	3.9	-1.1	3.2
O=C(C[n+]1ccccc1)N/N=C/c1ccccc1C(F)(F)F	0.3	i	90.2	-2.4	-1.6	1.3
S=C1CCSc2ccc(Cl)cc2N1	0.2	i	98.2	0.4	15.2	4.4
CN(C)S(=O)(=O)c1ccc(C(=O)Nc2ccccc2OC(F)(F)C(F)F)cc1	4.9	+	.	3.6	1.4	-0.5
Cc1nc2c(-c3ccccc3)c[nH]n2c(=O)c1Cc1ccccc1	-1.5	i	64.1*	-3.5	18.6	1.3
COc1ccc(O)c(C(=O)c2cnc3nc4ccccc4n3c2)c1	-13.6	i	110.4	2.5	60.6*	3.7
Cc1ccc(C(C)C)c(OCc2ccc(C(=O)N/N=C/c3ccc(O)cc3O)cc2)c1	-92.5	?	106.2	-2.1	57.1*	-4.3
O=C(COc1ccccc1O)Nc1ccc(Cl)cc1	1.1	i	105.9	-0.1	-26.2	2.1
CN=c1scc(-c2ccccc2F)n1/N=C/c1ccc(O)c(O)c1O	11.6	i	89.0	-7.6	-13.1	-0.2
C/C(=N\O)C(C)Oc1ccc(Cl)cc1 (centres undefined)	1.3	i	98.1	4.8	-1.4	0.7
Cc1cc(C)c([N+](=O)[O-])cc1NCC(=O)N1CCN(c2ccccc2)CC1	2.1	+	110.9	0.6	-1.4	2.0
O=C(CN1CC(=O)Oc2ccccc21)OCC(=O)c1ccc(Br)cc1	1.4	i	94.0	-0.8	56.9*	-0.9
COc1ccc(Nc2ccccc2N)cc1	33.8*	+	109.2	34.9	-27.3	2.2
Cc1cc(N=Nc2ccccc2C(=O)O)c(C)c(C)c1O	33.3*	i	102.2	32.2*	-11.6	6.5
COc1cc2c(C(=O)NCc3ccccn3)cn(CC(C)C)c(=O)c2cc1OC	3.1	i	95.7	-0.9	53.8*	-2.6
CCOc1ccc(S(=O)(=O)N2CCN(C(=O)c3ccccc3Cc3ccccc3)CC2)cc1	2.8	i	80.4*	-2.3	-3.0	-12.3
Nc1nc2ccc([N+](=O)[O-])cc2[nH]1	1.1	i	88.4	-1.5	-1.6	-10.9
N#Cc1cn(-c2ccccc2)nc1-c1ccc2c(c1)OCCO2	2.2	i	-0.9*	-0.6	-14.3	-2.5
Cc1c(Cc2ccccc2)sc(/N=C/c2c(O)ccc3ccccc23)c1C(N)=O	-27.0	i	110.4	38.3*	-6.4	3.0
